Results taken from ChEMBL document CHEMBL4689842, “EUbOPEN Chemogenomics Library wave 1” (2021).

Tested on: HEK-293T
Assay: Multiplex assay against HEK293T;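 as to Population Tubulin-Different-Phenotype (%): share of the cells with healthy nuclei that show this phenotype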
Type: toxicity, cell-based
Settings: human
In short: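 Per cents of healthy-nucleus cells form the tubulin, mitochondrial-mass and membrane-permeability phenotype values. Live cells were stained at seeding with Hoechst33342, BioTracker Green Microtubule Cytoskeleton Dye, MitoTracker Red and Annexin V Alexa Fluor 680. After compound addition they were imaged on a CQ1 microscope at 37°C and 5% CO2, and CellPathfinder machine-learning gating split them into Hoechst high-intensity objects or normal cells, normal cells into healthy, pyknosed or fragmented nuclei, and pyknosed cells into mitotic or apoptotic.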

[1] = 12 h, 1 µM, compound concentration 1 uM, replicate 1
[2] = 12 h, 1 µM, compound concentration 1 uM, replicate 2
[3] = 12 h, 10 µM, compound concentration 10 uM, replicate 1
[4] = 12 h, 10 µM, compound concentration 10 uM, replicate 2
[5] = 24 h, 1 µM, compound concentration 1 uM, replicate 1
[6] = 24 h, 1 µM, compound concentration 1 uM, replicate 2
[7] = 24 h, 10 µM, compound concentration 10 uM, replicate 1
[8] = 24 h, 10 µM, compound concentration 10 uM, replicate 2
[9] = 48 h, 1 µM, compound concentration 1 uM, replicate 1
[10] = 48 h, 1 µM, compound concentration 1 uM, replicate 2
[11] = 48 h, 10 µM, compound concentration 10 uM, replicate 1
[12] = 48 h, 10 µM, compound concentration 10 uM, replicate 2

## C=CC(=O)Nc1ccc2ncnc(Nc3ccc(OCc4cccc(F)c4)c(Cl)c3)c2c1.Cc1ccc(S(=O)(=O)O)cc1
[1]
  Population Apoptotic (%): 52%
  Population Fragmented Nuclei (%): 11%
  Population Healthy Nuclei (%): 38%
  Population Hoechst High Intensity Objects (%): 11%
  Population Mitochondria Different-Phenotype (%): 75%
  Population Mitotic Cells (%): 47%
  Population Normal (%): 88%
  Population Pyknosed Nuclei (%): 49%
  Population Tubulin-Different-Phenotype (%): 39%
  Total Cell Count: 304
[2]
  Population Apoptotic (%): 11%
  Population Fragmented Nuclei (%): 6%
  Population Healthy Nuclei (%): 45%
  Population Hoechst High Intensity Objects (%): 2%
  Population Membrane Permeable-Phenotype (%): 5%
  Population Mitochondria Different-Phenotype (%): 26%
  Population Mitotic Cells (%): 88%
  Population Normal (%): 97%
  Population Pyknosed Nuclei (%): 47%
  Population Tubulin-Different-Phenotype (%): 24%
  Total Cell Count: 226
[3]
  Population Apoptotic (%): 51%
  Population Fragmented Nuclei (%): 10%
  Population Healthy Nuclei (%): 38%
  Population Hoechst High Intensity Objects (%): 12%
  Population Membrane Permeable-Phenotype (%): 2%
  Population Mitochondria Different-Phenotype (%): 82%
  Population Mitotic Cells (%): 48%
  Population Normal (%): 87%
  Population Pyknosed Nuclei (%): 51%
  Population Tubulin-Different-Phenotype (%): 44%
  Total Cell Count: 267
[4]
  Population Apoptotic (%): 49%
  Population Fragmented Nuclei (%): 22%
  Population Healthy Nuclei (%): 21%
  Population Hoechst High Intensity Objects (%): 8%
  Population Membrane Permeable-Phenotype (%): 0%
  Population Mitochondria Different-Phenotype (%): 27%
  Population Mitotic Cells (%): 50%
  Population Normal (%): 91%
  Population Pyknosed Nuclei (%): 56%
  Population Tubulin-Different-Phenotype (%): 27%
  Total Cell Count: 184
[5]
  Population Apoptotic (%): 45%
  Population Fragmented Nuclei (%): 11%
  Population Healthy Nuclei (%): 41%
  Population Hoechst High Intensity Objects (%): 15%
  Population Membrane Permeable-Phenotype (%): 3%
  Population Mitochondria Different-Phenotype (%): 61%
  Population Mitotic Cells (%): 54%
  Population Normal (%): 84%
  Population Pyknosed Nuclei (%): 47%
  Population Tubulin-Different-Phenotype (%): 39%
  Total Cell Count: 351
[6]
  Population Apoptotic (%): 16%
  Population Fragmented Nuclei (%): 7%
  Population Healthy Nuclei (%): 63%
  Population Hoechst High Intensity Objects (%): 2%
  Population Membrane Permeable-Phenotype (%): 10%
  Population Mitochondria Different-Phenotype (%): 19%
  Population Mitotic Cells (%): 83%
  Population Normal (%): 97%
  Population Pyknosed Nuclei (%): 28%
  Population Tubulin-Different-Phenotype (%): 30%
  Total Cell Count: 279
[7]
  Population Apoptotic (%): 56%
  Population Fragmented Nuclei (%): 11%
  Population Healthy Nuclei (%): 41%
  Population Hoechst High Intensity Objects (%): 16%
  Population Mitochondria Different-Phenotype (%): 78%
  Population Mitotic Cells (%): 43%
  Population Normal (%): 83%
  Population Pyknosed Nuclei (%): 47%
  Population Tubulin-Different-Phenotype (%): 48%
  Total Cell Count: 262
[8]
  Population Apoptotic (%): 48%
  Population Fragmented Nuclei (%): 17%
  Population Healthy Nuclei (%): 30%
  Population Hoechst High Intensity Objects (%): 9%
  Population Membrane Permeable-Phenotype (%): 2%
  Population Mitochondria Different-Phenotype (%): 50%
  Population Mitotic Cells (%): 51%
  Population Normal (%): 90%
  Population Pyknosed Nuclei (%): 52%
  Population Tubulin-Different-Phenotype (%): 45%
  Total Cell Count: 161
[9]
  Population Apoptotic (%): 44%
  Population Fragmented Nuclei (%): 15%
  Population Healthy Nuclei (%): 47%
  Population Hoechst High Intensity Objects (%): 13%
  Population Membrane Permeable-Phenotype (%): 4%
  Population Mitochondria Different-Phenotype (%): 32%
  Population Mitotic Cells (%): 55%
  Population Normal (%): 86%
  Population Pyknosed Nuclei (%): 37%
  Population Tubulin-Different-Phenotype (%): 32%
  Total Cell Count: 430
[10]
  Population Apoptotic (%): 4%
  Population Fragmented Nuclei (%): 6%
  Population Healthy Nuclei (%): 83%
  Population Hoechst High Intensity Objects (%): 2%
  Population Membrane Permeable-Phenotype (%): 11%
  Population Mitochondria Different-Phenotype (%): 4%
  Population Mitotic Cells (%): 96%
  Population Normal (%): 97%
  Population Pyknosed Nuclei (%): 10%
  Population Tubulin-Different-Phenotype (%): 23%
  Total Cell Count: 512
[11]
  Population Apoptotic (%): 51%
  Population Fragmented Nuclei (%): 16%
  Population Healthy Nuclei (%): 48%
  Population Hoechst High Intensity Objects (%): 12%
  Population Membrane Permeable-Phenotype (%): 5%
  Population Mitochondria Different-Phenotype (%): 46%
  Population Mitotic Cells (%): 48%
  Population Normal (%): 87%
  Population Pyknosed Nuclei (%): 35%
  Population Tubulin-Different-Phenotype (%): 38%
  Total Cell Count: 339
[12]
  Population Apoptotic (%): 60%
  Population Fragmented Nuclei (%): 13%
  Population Healthy Nuclei (%): 53%
  Population Hoechst High Intensity Objects (%): 10%
  Population Membrane Permeable-Phenotype (%): 8%
  Population Mitochondria Different-Phenotype (%): 22%
  Population Mitotic Cells (%): 40%
  Population Normal (%): 89%
  Population Pyknosed Nuclei (%): 32%
  Population Tubulin-Different-Phenotype (%): 46%
  Total Cell Count: 187
